Measurements published in ChEMBL document CHEMBL1124384, “Deaminoteicoplanin and its derivatives. Synthesis, antibacterial activity, and binding strength to Ac-D-Ala-D-Ala” (J Med Chem, 1989).
≈ marks a conversion by molar mass, not a printed value.

Legend:
Streptococcus pneumoniae = test: Minimal inhibitory concentration of compound against Streptococcus pneumoniae UC41; format: functional
Procedure, shortened: (§1)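 Streptococci were tested by 2-fold broth microdilution in Todd-Hewitt broth, with a final inoculum of about 10⁴ cfu/mL. After 18–24 h at 37 °C, MIC was read as the lowest concentration with no visible growth.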

Staphylococcus aureus [1] = test: Minimal inhibitory concentration of compound against Staphylococcus aureus Tour in an inoculum of 10e6 cfu/mL; format: functional
Procedure, shortened: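 Twofold microtiter broth dilution in Iso-sensitest broth, with the inoculum raised to 10⁶ cfu/mL. After 18–24 h at 37 °C, MIC was read as the lowest concentration giving no visible growth.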

[2] = system: Staphylococcus epidermidis; test: Minimal inhibitory concentration of compound against […] ATCC 12228; format: functional
Staphylococcus aureus [3] = test: Minimal inhibitory concentration of compound against Staphylococcus aureus Tour determined in iso-sensitest broth supplemented with 30% bovine serum and an inoculum of 10e4 cfu/mL
Streptococcus pyogenes = test: Minimal inhibitory concentration of compound against Streptococcus pyogenes C203; format: functional; procedure, shortened: as §1
Enterococcus faecalis = test: Minimal inhibitory concentration of compound against Streptococcus faecalis AACC7080; format: functional
Procedure, shortened: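 For S. faecalis, 2-fold dilution MIC in a microtiter system using Iso-sensitest broth and a final inoculum of about 10⁴ cfu/mL. Incubation was 18–24 h at 37 °C. The endpoint was the lowest concentration without visible growth.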

Staphylococcus aureus [4] = test: Minimal inhibitory concentration of compound against Staphylococcus aureus Tour; format: functional
Procedure, shortened: (§2)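 Broth MIC by 2-fold serial dilution in microtiter format, in Iso-sensitest broth, with a final inoculum of about 10⁴ cfu/mL. Plates were incubated 18–24 h at 37 °C. MIC was taken as the lowest concentration with no visible growth.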

[5] = Association constant for compound at 31 degree C was determined; format: ADME
Procedure, shortened: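 UV difference spectroscopy at 31 °C. Antibiotic at 25 μM in 10% methanol/0.02 M sodium citrate buffer, pH 5, sat in sample and reference cells (4-cm path). Ac-D-Ala-D-Ala was added from a 4 mM stock to the sample cell, with buffer added to the reference. The absorbance change was read at 282–285 nm. K_A came from Scatchard plots, with antibiotic concentration set by UV at 279 nm.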

Staphylococcus aureus [6] = test: Minimal inhibitory concentration of compound against Staphylococcus aureus; format: functional; procedure, shortened: as §2

| Structure (SMILES) | MIC (Streptococcus pneumoniae) [µg/mL] | MIC (Staphylococcus aureus [1]) [µg/mL] | MIC [2] [µg/mL] | MIC (Staphylococcus aureus [3]) [µg/mL] | MIC (Streptococcus pyogenes) [µg/mL] | MIC (Enterococcus faecalis) [µg/mL] | MIC (Staphylococcus aureus [4]) [µg/mL] | KA [5] [M⁻¹] | MIC (Staphylococcus aureus [6]) [µg/mL] |
| --- | --- | --- | --- | --- | --- | --- | --- | --- | --- |
| CN(C)CCCNC(=O)[C@H]1NC(=O)[C@H]2NC(=O)[C@H](NC(=O)[C@@H]3NC(=O)[C@H]4NC(=O)[C@@H](Cc5ccc(c(Cl)c5)Oc5cc3cc(c5O)Oc3ccc(cc3Cl)[C@H]2O)NC(=O)[C@H](N)c2ccc(O)c(c2)Oc2cc(O)cc4c2)c2ccc(O)c(c2)-c2c(O)cc(O)cc21 | 0.06 (≈ 0.0468 µM) | 0.12 (≈ 0.0935 µM) | 0.016 (≈ 0.0125 µM) | 0.25 (≈ 0.195 µM) | 0.06 (≈ 0.0468 µM) | 0.12 (≈ 0.0935 µM) | 0.06 (≈ 0.0468 µM) | – | – |
| CC(=O)N[C@@H]1[C@H](O[C@@H]2c3ccc(c(Cl)c3)Oc3cc4cc(c3O)Oc3ccc(cc3Cl)C[C@H]3NC(=O)[C@H](N)c5ccc(O)c(c5)Oc5cc(O)cc(c5)[C@H](NC3=O)C(=O)N[C@H]4C(=O)N[C@H]3C(=O)N[C@@H]2C(=O)N[C@H](C(=O)O)c2cc(O)cc(O)c2-c2cc3ccc2O)O[C@@H](CO)[C@@H](O)[C@@H]1O | 1 (≈ 0.713 µM) | 0.25 (≈ 0.178 µM) | 0.12 (≈ 0.0856 µM) | 0.5 (≈ 0.357 µM) | 0.5 (≈ 0.357 µM) | 1 (≈ 0.713 µM) | 0.5 (≈ 0.357 µM) | – | – |
| N[C@H]1C(=O)N[C@@H]2Cc3ccc(c(Cl)c3)Oc3cc4cc(c3O)Oc3ccc(cc3Cl)[C@@H](O)[C@@H]3NC(=O)[C@H](NC(=O)[C@@H]4NC(=O)[C@@H](NC2=O)c2cc(O)cc(c2)Oc2cc1ccc2O)c1ccc(O)c(c1)-c1c(O)cc(O)cc1[C@@H](C(=O)NC1CN2CCC1CC2)NC3=O (some centres undefined) | 0.06 (≈ 0.0459 µM) | 0.12 (≈ 0.0918 µM) | 0.06 (≈ 0.0459 µM) | 0.5 (≈ 0.383 µM) | 0.06 (≈ 0.0459 µM) | 0.12 (≈ 0.0918 µM) | 0.12 (≈ 0.0918 µM) | – | – |
| CC(=O)N[C@@H]1[C@H](O[C@@H]2c3ccc(c(Cl)c3)Oc3cc4cc(c3O)Oc3ccc(cc3Cl)C[C@H]3NC(=O)[C@H](N)c5ccc(O)c(c5)Oc5cc(O)cc(c5)[C@H](NC3=O)C(=O)N[C@H]4C(=O)N[C@H]3C(=O)N[C@@H]2C(=O)N[C@H](C(=O)O)c2cc(O)cc(O[C@H]4O[C@H](CO)[C@@H](O)[C@@H](O)[C@@H]4O)c2-c2cc3ccc2O)O[C@@H](CO)[C@@H](O)[C@@H]1O | 0.5 (≈ 0.32 µM) | 0.5 (≈ 0.32 µM) | 0.25 (≈ 0.16 µM) | 0.5 (≈ 0.32 µM) | 0.5 (≈ 0.32 µM) | 2 (≈ 1.28 µM) | 0.25 (≈ 0.16 µM) | – | – |
| CCCCCCCCCC(=O)N[C@@H]1[C@H](Oc2c3cc4cc2Oc2ccc(cc2Cl)[C@@H](O[C@@H]2O[C@@H](CO)[C@@H](O)[C@H](O)[C@@H]2NC(C)=O)[C@@H]2NC(=O)[C@H](NC(=O)[C@@H]4NC(=O)[C@H]4NC(=O)[C@@H](Cc5ccc(c(Cl)c5)O3)NC(=O)[C@H](N)c3ccc(O)c(c3)Oc3cc(O)cc4c3)c3ccc(O)c(c3)-c3c(O[C@H]4O[C@H](CO)[C@@H](O)[C@@H](O)[C@@H]4O)cc(O)cc3[C@@H](C(=O)O)NC2=O)O[C@@H](CO)[C@@H](O)[C@@H]1O | 0.06 (≈ 0.0319 µM) | 0.5 (≈ 0.266 µM) | 0.25 (≈ 0.133 µM) | 0.5 (≈ 0.266 µM) | 0.06 (≈ 0.0319 µM) | 0.12 (≈ 0.0638 µM) | 0.12 (≈ 0.0638 µM) | 1100000 | – |
| O=C1Cc2ccc(O)c(c2)Oc2cc(O)cc(c2)[C@@H]2NC(=O)[C@@H](Cc3ccc(c(Cl)c3)Oc3cc4cc(c3O)Oc3ccc(cc3Cl)[C@@H](O)[C@@H]3NC(=O)[C@H](NC(=O)[C@@H]4NC2=O)c2ccc(O)c(c2)-c2c(O)cc(O)cc2[C@@H](C(=O)O)NC3=O)N1 | 0.06 (≈ 0.0507 µM) | 0.25 (≈ 0.211 µM) | 0.25 (≈ 0.211 µM) | 1 (≈ 0.845 µM) | 0.06 (≈ 0.0507 µM) | 0.12 (≈ 0.101 µM) | 0.12 (≈ 0.101 µM) | 11000 | – |
| CCCCCCCCCC(=O)N[C@@H]1[C@H](Oc2c3cc4cc2Oc2ccc(cc2Cl)[C@@H](O[C@@H]2O[C@@H](CO)[C@@H](O)[C@H](O)[C@@H]2NC(C)=O)[C@@H]2NC(=O)[C@H](NC(=O)[C@@H]4NC(=O)[C@H]4NC(=O)[C@@H](Cc5ccc(c(Cl)c5)O3)NC(=O)[C@H](N)c3ccc(O)c(c3)Oc3cc(O)cc4c3)c3ccc(O)c(c3)-c3c(O[C@H]4O[C@H](CO)[C@@H](O)[C@@H](O)[C@@H]4O)cc(O)cc3[C@@H](C(=O)N(C)C)NC2=O)O[C@@H](CO)[C@@H](O)[C@@H]1O | 0.06 (≈ 0.0315 µM) | 0.12 (≈ 0.0629 µM) | 0.06 (≈ 0.0315 µM) | 0.5 (≈ 0.262 µM) | 0.06 (≈ 0.0315 µM) | 0.12 (≈ 0.0629 µM) | 0.12 (≈ 0.0629 µM) | – | – |
| CN(C)CCCNC(=O)[C@H]1NC(=O)[C@H]2NC(=O)[C@H](NC(=O)[C@@H]3NC(=O)[C@H]4NC(=O)[C@@H](Cc5ccc(c(Cl)c5)Oc5cc3cc(c5O)Oc3ccc(cc3Cl)[C@H]2O)NC(=O)Cc2ccc(O)c(c2)Oc2cc(O)cc4c2)c2ccc(O)c(c2)-c2c(O)cc(O)cc21 | 0.2 (≈ 0.158 µM) | 0.12 (≈ 0.0946 µM) | 0.12 (≈ 0.0946 µM) | 4 (≈ 3.15 µM) | 0.12 (≈ 0.0946 µM) | 0.12 (≈ 0.0946 µM) | 0.12 (≈ 0.0946 µM) | – | – |
| CC(=O)N[C@@H]1[C@H](O[C@@H]2c3ccc(c(Cl)c3)Oc3cc4cc(c3O)Oc3ccc(cc3Cl)C[C@H]3NC(=O)Cc5ccc(O)c(c5)Oc5cc(O)cc(c5)[C@H](NC3=O)C(=O)N[C@H]4C(=O)N[C@H]3C(=O)N[C@@H]2C(=O)N[C@H](C(=O)O)c2cc(O)cc(O[C@H]4O[C@H](CO)[C@@H](O)[C@@H](O)[C@@H]4O)c2-c2cc3ccc2O)O[C@@H](CO)[C@@H](O)[C@@H]1O | 4 (≈ 2.58 µM) | 8 (≈ 5.16 µM) | 1 (≈ 0.645 µM) | 16 (≈ 10.3 µM) | 4 (≈ 2.58 µM) | 4 (≈ 2.58 µM) | 2 (≈ 1.29 µM) | – | – |
| CC(=O)N[C@@H]1[C@H](O[C@@H]2c3ccc(c(Cl)c3)Oc3cc4cc(c3O)Oc3ccc(cc3Cl)C[C@H]3NC(=O)Cc5ccc(O)c(c5)Oc5cc(O)cc(c5)[C@H](NC3=O)C(=O)N[C@H]4C(=O)N[C@H]3C(=O)N[C@@H]2C(=O)N[C@H](C(=O)O)c2cc(O)cc(O)c2-c2cc3ccc2O)O[C@@H](CO)[C@@H](O)[C@@H]1O | 2 (≈ 1.44 µM) | 2 (≈ 1.44 µM) | 1 (≈ 0.721 µM) | 16 (≈ 11.5 µM) | 8 (≈ 5.77 µM) | 8 (≈ 5.77 µM) | 2 (≈ 1.44 µM) | – | – |
| CCCCCCCCCC(=O)N[C@@H]1[C@H](Oc2c3cc4cc2Oc2ccc(cc2Cl)[C@@H](O[C@@H]2O[C@@H](CO)[C@@H](O)[C@H](O)[C@@H]2NC(C)=O)[C@@H]2NC(=O)[C@H](NC(=O)[C@@H]4NC(=O)[C@H]4NC(=O)[C@@H](Cc5ccc(c(Cl)c5)O3)NC(=O)Cc3ccc(O)c(c3)Oc3cc(O)cc4c3)c3ccc(O)c(c3)-c3c(O[C@H]4O[C@H](CO)[C@@H](O)[C@@H](O)[C@@H]4O)cc(O)cc3[C@@H](C(=O)O)NC2=O)O[C@@H](CO)[C@@H](O)[C@@H]1O | 0.25 (≈ 0.134 µM) | 2 (≈ 1.07 µM) | 0.12 (≈ 0.0644 µM) | 8 (≈ 4.29 µM) | 0.12 (≈ 0.0644 µM) | 0.5 (≈ 0.268 µM) | – | 130000 | 0.5 (≈ 0.268 µM) |
| O=C1Cc2ccc(O)c(c2)Oc2cc(O)cc(c2)[C@@H]2NC(=O)[C@@H](Cc3ccc(c(Cl)c3)Oc3cc4cc(c3O)Oc3ccc(cc3Cl)[C@@H](O)[C@@H]3NC(=O)[C@H](NC(=O)[C@@H]4NC2=O)c2ccc(O)c(c2)-c2c(O)cc(O)cc2[C@@H](C(=O)NC2CN4CCC2CC4)NC3=O)N1 (some centres undefined) | 0.12 (≈ 0.0929 µM) | 0.25 (≈ 0.193 µM) | 0.12 (≈ 0.0929 µM) | 4 (≈ 3.1 µM) | 0.12 (≈ 0.0929 µM) | 0.25 (≈ 0.193 µM) | 0.12 (≈ 0.0929 µM) | 22000 | – |
| CCCCCCCCCC(=O)N[C@@H]1[C@H](Oc2c3cc4cc2Oc2ccc(cc2Cl)[C@@H](O[C@@H]2O[C@@H](CO)[C@@H](O)[C@H](O)[C@@H]2NC(C)=O)[C@@H]2NC(=O)[C@H](NC(=O)[C@@H]4NC(=O)[C@H]4NC(=O)[C@@H](Cc5ccc(c(Cl)c5)O3)NC(=O)Cc3ccc(O)c(c3)Oc3cc(O)cc4c3)c3ccc(O)c(c3)-c3c(O[C@H]4O[C@H](CO)[C@@H](O)[C@@H](O)[C@@H]4O)cc(O)cc3[C@@H](C(=O)N(C)C)NC2=O)O[C@@H](CO)[C@@H](O)[C@@H]1O | 0.12 (≈ 0.0634 µM) | 1 (≈ 0.529 µM) | 0.12 (≈ 0.0634 µM) | 4 (≈ 2.11 µM) | 0.12 (≈ 0.0634 µM) | 0.25 (≈ 0.132 µM) | 0.12 (≈ 0.0634 µM) | 200000 | – |
| N[C@H]1C(=O)N[C@@H]2Cc3ccc(c(Cl)c3)Oc3cc4cc(c3O)Oc3ccc(cc3Cl)[C@@H](O)[C@@H]3NC(=O)[C@H](NC(=O)[C@@H]4NC(=O)[C@@H](NC2=O)c2cc(O)cc(c2)Oc2cc1ccc2O)c1ccc(O)c(c1)-c1c(O)cc(O)cc1[C@@H](C(=O)O)NC3=O [TEICOPLANIN AGLYCON] | 0.12 (≈ 0.1 µM) | 0.12 (≈ 0.1 µM) | 0.016 (≈ 0.0133 µM) | 0.25 (≈ 0.209 µM) | 0.12 (≈ 0.1 µM) | 0.12 (≈ 0.1 µM) | 0.06 (≈ 0.05 µM) | 180000 | – |
